Results: ChEMBL document CHEMBL1140891, “Design, synthesis and biological evaluation of novel stilbene-based antitumor agents” (Bioorg Med Chem, 2009)
Activity calls are given as the source filed them. No cut-off for these calls is given here.

Legend:
MIA PaCa-2 = experiment: Cytotoxicity against human MIAPaCa2 cells after 48 hrs by alamar blue assay; format: functional, cell-based; conditions: MIA PaCa-2, 48 h
Outline: (§1)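 MDA-MB231, MiaPaCa2 and SNU423 cells (ATCC) were grown in DMEM, and UCI-101 cells in IMDM. Both media had 10% FBS plus penicillin/streptomycin/glutamine, under 5% CO2. Cells were treated for 48 h at seven concentrations from 0 to 3.0. Alamar Blue was added at 1/10 volume and OD was read at 570 and 600 nm. % growth inhibition versus untreated cells used extinction-coefficient formula; IC50 from three experiments.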

SNU-423 = experiment: Cytotoxicity against human SNU423 cells after 48 hrs by alamar blue assay; format: functional, cell-based; conditions: SNU-423, 48 h; outline: as §1
MDA-MB-231 = experiment: Cytotoxicity against human MDA-MB-231 cells after 48 hrs by alamar blue assay; format: functional, cell-based; conditions: MDA-MB-231, 48 h; outline: as §1
[1] = Solubility in water; format: physicochemical
[2] = Cytotoxicity against human UCI101 cells after 48 hrs by alamar blue assay; format: functional, cell-based; conditions: UCI101, 48 h; outline: as §1
HL-60 = experiment: Induction of apoptosis in human HL60 cells by flow cytometry; format: functional, cell-based
[3] = Inhibition of tubulin without microtubule associated protein polymerization at 5 uM after 60 mins

| SMILES | IC50 (MIA PaCa-2) [nM] | IC50 (SNU-423) [nM] | IC50 (MDA-MB-231) [nM] | solubility [1] [µg/mL] | IC50 [2] [nM] | IC50 (HL-60) [nM] | Activity [3] |
| --- | --- | --- | --- | --- | --- | --- | --- |
| COc1cc(/C=C\c2ccc(OC)c(N)c2)cc(OC)c1.Cl | 40 | 30 | 30 | 6000 | 30 | 30 | – |
| COc1cc(/C=C\c2ccc3c(ccn3C)c2)cc(OC)c1 | 80 | 30 | 80 | < 1000 | 40 | – | – |
| COc1cc(/C=C\c2ccc(OC)c(NC(=O)OCCN3CCOCC3)c2)cc(OC)c1 [listing 1 of 2 here] | – | 5000 | – | – | 5000 | – | – |
| COc1cc(/C=C\c2ccc3[nH]ccc3c2)cc(OC)c1 | 200 | 700 | 250 | – | 250 | – | – |
| COc1cc(/C=C\c2ccc(OC)c(NC(=O)NCCN3CCOCC3)c2)cc(OC)c1 | – | – | – | – | > 10000 | – | – |
| COc1ccc(/C=C\c2ccc3[nH]ccc3c2)cc1N | – | – | – | – | 5000 | – | – |
| CCOc1cc(/C=C\c2ccc(OC)c(N)c2)cc(OC)c1 | – | – | – | – | 80 | – | Active |
| COc1cc(/C=C\c2ccc(OC)c(NC(=O)OCCN3CCOCC3)c2)cc(OC)c1.O=C(O)C(=O)O | – | – | – | 5900 | – | – | – |
| C=CCOc1cc(/C=C\c2ccc(OC)c(N)c2)cc(OC)c1 | – | – | – | – | 200 | – | – |
| COc1cc(/C=C\c2ccc(OC)c(N)c2)cc(OC)c1.O=C(O)C(=O)O | – | – | – | < 1000 | – | – | – |
| COc1cc(/C=C\c2ccc(OC)c(N)c2)cc(OCCO)c1 | 180 | 200 | 80 | – | 150 | – | – |
| COc1cc(/C=C\c2ccc(OC)c(N)c2)cc(OC)c1 [listing 1 of 2 here] | – | – | – | < 1000 | – | – | – |
| COc1cc(/C=C\c2ccc(OC)c(O)c2)cc(OC)c1 | – | 15 | – | – | 30 | 30 | – |
| COc1cc(/C=C\c2ccc(OC)c(N)c2)cc(OC)c1 [listing 2 of 2 here] | – | – | – | – | – | – | Active |
| CC[C@]1(O)C[C@H]2CN(CCc3c([nH]c4ccccc34)[C@@](C(=O)OC)(c3cc4c(cc3OC)N(C=O)[C@H]3[C@@](O)(C(=O)OC)[C@H](OC(C)=O)[C@]5(CC)C=CCN6CC[C@]43[C@@H]65)C2)C1 [VINCRISTINE] | 15 | 10 | 15 | – | 20 | – | – |
| COc1ccc(/C=C\c2cc(OC)c(OC)c(OC)c2)cc1O [COMBRETASTATIN A4] | 8 | 6 | 4 | – | 2 | – | – |
| COc1ccc(/C=C\c2ccc3c(ccn3C)c2)cc1N | – | – | – | < 1000 | 200 | – | – |
| COc1cc(/C=C\c2ccc3[nH]cnc3c2)cc(OC)c1 | 800 | 1000 | 800 | – | 260 | – | – |
| COc1cc2c(c(OC)c1OC)-c1ccc(OC)c(=O)cc1[C@@H](NC(C)=O)CC2 [COLCHICINE] | 25 | 25 | 20 | – | 30 | – | Active |
| COc1cc(/C=C\c2ccc(OC)c(N)c2)cc(OC(C)C)c1 | – | – | – | – | 100 | – | – |
| COc1cc(/C=C\c2ccc3ccn(C)c3c2)cc(OC)c1 | – | – | – | – | 220 | – | – |
| COc1cc(/C=C\c2ccc(OC)c(N)c2)cc(OCC(=O)O)c1 | – | – | – | – | > 10000 | – | – |
| COc1cc(/C=C\c2ccc(OC)c(NC(=O)OCCOCCOCCO)c2)cc(OC)c1 | – | – | – | – | > 10000 | – | – |
| COc1cc(O)cc(/C=C\c2ccc(OC)c(N)c2)c1 | 700 | 2000 | 800 | – | 800 | – | Active |
| COc1cc(/C=C\c2ccc(OC)c(NC(=O)OCCN3CCOCC3)c2)cc(OC)c1 [listing 2 of 2 here] | – | – | – | < 1000 | – | – | – |
| COc1cc(/C=C\c2ccc3cc[nH]c3c2)cc(OC)c1 | 200 | 700 | 250 | – | 250 | – | – |
